Data: ChEMBL document CHEMBL1155293 (Eur J Med Chem, 2009)
Blank lines part the entries; values can stand above or below the molecule they belong to. The source made the active and inactive calls.

Experiments:
[1] = Lipophilicity, log P of the compound; assay type: physicochemical; conditions: octanol/water
Mus musculus [2] = test: Antinociceptive activity in Swiss mouse by inhibition of acetic acid-induced abdominal constriction at 10 mg/kg, ip after 20 mins; assay type: functional; conditions: Abdomen, route intraperitoneal
Outline: (§1)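 Male Swiss mice (25–30 g) were pretreated i.p. 30 min before i.p. acetic acid (0.6%): 10 mg/kg for screening, or 3, 6 and 10 mg/kg for dose-response. Controls received vehicle (0.9% NaCl and Tween 80, 10 ml/kg i.p.). Abdominal constrictions plus stretching were counted cumulatively over 20 min at 23 ± 2 °C. Inhibition is relative to controls; ID50 by linear regression.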

Mus musculus [3] = test: Antinociceptive activity in Swiss mouse by inhibition of acetic acid-induced abdominal constriction at 100 mg/kg, po after 20 mins; assay type: functional, Abdomen; design: scale not given: the % may be the effect or the level left
Outline: (§2)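 Oral dosing of male Swiss mice (25–30 g) at 100, 250 and 500 mg/kg, 30 min before i.p. acetic acid (0.6%). Vehicle was Tween 80 in 0.9% NaCl. Abdominal constrictions with stretching were counted cumulatively for 20 min at 23 ± 2 °C. Inhibition is relative to vehicle controls; mean ± SEM of six values.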

Mus musculus [4] = test: Antinociceptive activity against formalin-induced pain in Swiss mouse assessed as reduction of time spent in paw licking and biting at 30 mg/kg, ip after 0 to 5 mins; assay type: functional; design: scale not given: the % may be the effect or the level left; conditions: route intraperitoneal
Outline: (§3)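 Swiss mice, 6–8 per group, housed at 22 ± 2 °C on a 12 h light/dark cycle. Compound given i.p. at 6, 10 or 30 mg/kg in Tween 80/0.9% NaCl vehicle (Tween ≤5%) before intraplantar formalin. Licking was scored for the first phase (0–5 min) and second phase (15–30 min). Mean ± SEM of six values; ID50 by linear regression with 95% confidence limits.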

Mus musculus [5] = test: Antinociceptive activity against formalin-induced pain in ip dosed Swiss mouse assessed as reduction of time spent in paw licking; assay type: functional; conditions: for ED50: read-out: ID50 (the source's name); outline: as §3
Mus musculus [6] = test: Antinociceptive activity in Swiss mouse assessed as reduction in response latency at 10 mg/kg, ip after 30 mins by hot plate method; assay type: functional, organism-based; design: dose 10 mg/kg
Outline: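 Mice received saline, morphine 10 mg/kg s.c., or test compound 10 mg/kg i.p. 30 min before testing on a hot plate at 56 ± 1 °C. Latency to hindpaw licking, paw shaking or jumping was recorded. Mice with baseline latency above 20 s were excluded; cut-off was 30 s. Mean ± SEM of six values.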

Mus musculus [7] = test: Antinociceptive activity in ip dosed Swiss mouse by inhibition of acetic acid-induced abdominal constriction after 20 mins; assay type: functional; conditions: Abdomen, read-out: ID50 (the source's name); outline: as §1
Mus musculus [8] = test: Antinociceptive activity in Swiss mouse by inhibition of acetic acid-induced abdominal constriction at 250 mg/kg, po after 20 mins; assay type: functional, Abdomen; design: scale not given: the % may be the effect or the level left; outline: as §2
Mus musculus [9] = test: Antinociceptive activity in po dosed Swiss mouse by inhibition of acetic acid-induced abdominal constriction; assay type: functional; conditions: Abdomen, read-out: ID50 (the source's name); outline: as §2
Mus musculus [10] = test: Antinociceptive activity against formalin-induced pain in Swiss mouse assessed as reduction of time spent in paw licking and biting at 10 mg/kg, ip after 15 to 30 mins; assay type: functional; design: scale not given: the % may be the effect or the level left; conditions: route intraperitoneal; outline: as §3
Mus musculus [11] = test: Antinociceptive activity against glutamate-induced pain in ip dosed Swiss mouse assessed as reduction in time spent on paw licking and biting; assay type: functional
Outline: (§4)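 Dosing was i.p. at 10, 30 or 60 mg/kg, 30 min before intraplantar glutamate (30 µmol/paw) into the right hindpaw. Time spent licking or biting the injected paw was timed from 0 to 15 min. Mean ± SEM of six values; ID50 from linear regression as geometric mean with 95% confidence limits. ANOVA with Newman–Keuls test.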

Mus musculus [12] = test: Antinociceptive activity against formalin-induced pain in Swiss mouse assessed as reduction of time spent in paw licking and biting at 30 mg/kg, ip after 15 to 30 mins; assay type: functional; design: scale not given: the % may be the effect or the level left; conditions: route intraperitoneal; outline: as §3
Mus musculus [13] = test: Antinociceptive activity in ip dosed Swiss mouse by inhibition of formalin induced pain after 15 to 30 mins; assay type: functional; conditions: read-out: ID50 (the source's name); outline: as §3
Mus musculus [14] = test: Antinociceptive activity against capsaicin-induced neurogenic pain in Swiss mouse by reduction of paw licking response at 60 mg/kg, ip; assay type: functional; design: scale not given: the % may be the effect or the level left; conditions: route intraperitoneal
Outline: (§5)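 Capsaicin dissolved in absolute ethanol (final ≤5%), injected intraplantarly. Test compound given i.p. at 10, 30 and 60 mg/kg, 30 min before capsaicin, in Tween 80 plus 0.9% NaCl. Time spent licking the injected paw was timed over 5 min. Data are mean ± SEM; ID50 from linear regression as geometric mean with 95% confidence limits. ANOVA with Newman–Keuls test.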

Mus musculus [15] = test: Antinociceptive activity in Swiss mouse by inhibition of acetic acid-induced abdominal constriction at 500 mg/kg, po after 20 mins; assay type: functional, Abdomen; design: scale not given: the % may be the effect or the level left; outline: as §2
Mus musculus [16] = test: Antinociceptive activity against formalin-induced pain in Swiss mouse assessed as reduction of time spent in paw licking and biting at 10 mg/kg, ip after 0 to 5 mins; assay type: functional; design: scale not given: the % may be the effect or the level left; conditions: route intraperitoneal; outline: as §3
Mus musculus [17] = test: Antinociceptive activity against capsaicin-induced neurogenic pain in ip dosed Swiss mouse by reduction of paw licking response; assay type: functional; outline: as §5
Mus musculus [18] = test: Antinociceptive activity in ip dosed Swiss mouse by inhibition of formalin induced pain after 0 to 5 mins; assay type: functional; conditions: read-out: ID50 (the source's name); outline: as §3
Mus musculus [19] = test: Antinociceptive activity against capsaicin-induced neurogenic pain in Swiss mouse by reduction of paw licking response at 30 mg/kg, ip; assay type: functional; design: scale not given: the % may be the effect or the level left; conditions: route intraperitoneal; outline: as §5
Mus musculus [20] = test: Antinociceptive activity against glutamate-induced pain in Swiss mouse assessed as reduction in time spent on paw licking and biting at 60 mg/kg, ip; assay type: functional; design: scale not given: the % may be the effect or the level left; conditions: route intraperitoneal; outline: as §4
Mus musculus [21] = test: Antinociceptive activity against glutamate-induced pain in Swiss mouse assessed as reduction in time spent on paw licking and biting at 30 mg/kg, ip; assay type: functional; design: scale not given: the % may be the effect or the level left; conditions: route intraperitoneal; outline: as §4
Mus musculus [22] = test: Antinociceptive activity against glutamate-induced pain in Swiss mouse assessed as reduction in time spent on paw licking and biting at 10 mg/kg, ip; assay type: functional; design: scale not given: the % may be the effect or the level left; conditions: route intraperitoneal; outline: as §4
[23] = read-out: ID50 (the source's name)

logP [1]: 3.36
Structure (SMILES): O=C(/C=C/c1ccc(O)c(O)c1)OCCc1ccccc1 [CAFFEIC ACID PHENETHYL ESTER]
inhibition in vivo at 10 mg/kg (Mus musculus [2]): 27.5%

logP [1]: 7.04
Structure (SMILES): CCCCCCCCCCCCOC(=O)/C=C/c1ccc(O)c(O)c1
Activity (Mus musculus [3]): 22.2%
Activity (Mus musculus [4]): 56.2%
Activity (Mus musculus [5]): Dose-dependent effect
inhibition in vivo at 10 mg/kg (Mus musculus [2]): 78.8%
Activity (Mus musculus [6]): inactive
ED50 (Mus musculus [7]): 5.25 mg/kg
Activity (Mus musculus [8]): 32.4%
ED50 (Mus musculus [9]): ≥ 500 mg/kg
Activity (Mus musculus [10]): 34.4%
Activity (Mus musculus [11]): Dose-dependent effect
ED50 (Mus musculus [11]; [23]): 38.4 mg/kg
Activity (Mus musculus [12]): 56.8%
ED50 (Mus musculus [13]): 23.8 mg/kg
Activity (Mus musculus [14]): 58.6%
Activity (Mus musculus [15]): 45.7%
Activity (Mus musculus [16]): 20.7%
Activity (Mus musculus [17]): Dose-dependent effect
ED50 (Mus musculus [17]; [23]): 46.6 mg/kg
ED50 (Mus musculus [18]): 26.2 mg/kg
Activity (Mus musculus [19]): 36.9%
Activity (Mus musculus [20]): 65.2%
Activity (Mus musculus [21]): 46.3%
Activity (Mus musculus [22]): 25.6%

logP [1]: 0.68
Structure (SMILES): CC(=O)Oc1ccccc1C(=O)O [ASPIRIN]
ED50 (Mus musculus [5]): 123 µmol/kg
inhibition in vivo at 10 mg/kg (Mus musculus [2]): 35%
ED50 (Mus musculus [7]): 125 µmol/kg

logP [1]: 2.3
Structure (SMILES): CC(C)OC(=O)/C=C/c1ccc(O)c(O)c1
inhibition in vivo at 10 mg/kg (Mus musculus [2]): 31%

logP [1]: 2.68
Structure (SMILES): CC(C)COC(=O)/C=C/c1ccc(O)c(O)c1
inhibition in vivo at 10 mg/kg (Mus musculus [2]): 52%

logP [1]: 5.02
Structure (SMILES): CCCCCCCCOC(=O)/C=C/c1ccc(O)c(O)c1
inhibition in vivo at 10 mg/kg (Mus musculus [2]): 46.2%

logP [1]: 3.21
Structure (SMILES): CC(C)CCOC(=O)/C=C/c1ccc(O)c(O)c1
inhibition in vivo at 10 mg/kg (Mus musculus [2]): 75.8%

logP [1]: 2.99
Structure (SMILES): CCCCOC(=O)/C=C/c1ccc(O)c(O)c1 [BUTYL CAFFEATE]
inhibition in vivo at 10 mg/kg (Mus musculus [2]): 45%

logP [1]: 1.56
Structure (SMILES): COC(=O)/C=C/c1ccc(O)c(O)c1 [METHYLCAFFEATE]
inhibition in vivo at 10 mg/kg (Mus musculus [2]): 54.5%

logP [1]: 1.93
Structure (SMILES): CCOC(=O)/C=C/c1ccc(O)c(O)c1 [ETHYL CAFFEATE]
inhibition in vivo at 10 mg/kg (Mus musculus [2]): 58.1%

logP [1]: 3.15
Structure (SMILES): O=C(/C=C/c1ccc(O)c(O)c1)OCc1ccccc1 [BENZYL CAFFEATE]
inhibition in vivo at 10 mg/kg (Mus musculus [2]): 8.8%

Structure (SMILES): O=C(O)/C=C/c1ccc(O)c(O)c1 [CAFFEIC ACID]
inhibition in vivo at 10 mg/kg (Mus musculus [2]): 34.6%

logP [1]: 1.43
Structure (SMILES): CC(=O)Nc1ccc(O)cc1 [ACETAMINOPHEN]
ED50 (Mus musculus [5]): 120 µmol/kg
inhibition in vivo at 10 mg/kg (Mus musculus [2]): 38%
ED50 (Mus musculus [7]): 133 µmol/kg
